Source: PubChem
Sampled rows, rich in hits. Any-hit rate of the full collection: about 3.5%.
MrgX1 ag = agonists of human MrgX1 receptor; MrgX1-HEK293 cells, Fluo-4 calcium fluorescence, agonist mode; active compounds read high; AID 588627; 0.44% of 310,000 active; B-score at 10 µM; Q96LB2;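 active = calcium response B-score plate-corrected fluorescence ratio at least 3 library SD, with starting fluorescence B-score inside 5 SD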
Target sequence (Q96LB2 whole entry, looked up): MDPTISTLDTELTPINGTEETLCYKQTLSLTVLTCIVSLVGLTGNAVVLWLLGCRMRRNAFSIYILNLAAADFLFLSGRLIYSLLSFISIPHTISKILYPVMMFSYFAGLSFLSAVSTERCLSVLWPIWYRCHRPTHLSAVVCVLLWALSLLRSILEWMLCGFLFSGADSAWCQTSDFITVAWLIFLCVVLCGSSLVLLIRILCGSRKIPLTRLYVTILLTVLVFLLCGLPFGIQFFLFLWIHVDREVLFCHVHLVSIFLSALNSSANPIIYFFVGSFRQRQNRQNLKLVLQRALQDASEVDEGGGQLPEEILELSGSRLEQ
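System – MrgX1-expressing HEK293 cells · Incubation – cells plated overnight, dye loaded 0.5 h 37 °C, 0.5 h room temperature · Technique – kinetic Fluo-4 NW fluorescence of intracellular calcium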
RGS4 pot = potentiators or activators of RGS4 | HEK293 M3R/inducible RGS4, carbachol calcium flux Fluo4; active compounds read low | B-score at 10 µM | 0.92% of 310,000 active | AID 463111;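 active = B-score of the integrated calcium signal more than 4 SD below the library mean, with starting fluorescence not abnormally high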;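 note: negative B-score means reduced calcium response which marks RGS4 activation or potentiation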
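test system = HEK293 cells with stable M3R and inducible RGS4 | schedule = recording 10 s baseline at 1 Hz, 100 s post-agonist | technique = Fluo4-AM (2 µM) calcium-flux fluorescence, kinetic read | measure = Agonist-evoked peak-minus-minimum fluorescence over baseline, integrated ratio, B score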
MrgX1 PAM = human MrgX1 positive allosteric modulation, primary screen; AID 588675; 0.63% of 310,000 active; B-score at 10 µM; MrgX1-HEK293, Fluo-4 calcium flux, FDSS; active compounds read high; Q96LB2;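 active = plate-corrected calcium response at least 3 library SD above typical, normal starting fluorescence, not activating the receptor alone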;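 note: compound read alongside a low EC10 to EC30 dose of BAM8-22 agonist; peak minus trough fluorescence over baseline measured at the second addition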
RGS4 block = human RGS4 inhibition. HEK293 M3R/RGS4 inducible, Fluo-4 calcium flux; active compounds read high; triggered by carbachol at its EC20. B-score at 10 µM. 0.45% of 310,000 active. AID 463165;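 active = B-score, a plate-corrected calcium signal, over three deviations above library mean, with baseline fluorescence within five deviations of library mean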;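 note: RGS4 expression induced by doxycycline in cells with stable M3 receptor; B-score is computed from the integrated fluorescence ratio over baseline after carbachol; higher B-score means a larger calcium signal and so more RGS4 inhibition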
Target sequence (P49798 whole entry, looked up): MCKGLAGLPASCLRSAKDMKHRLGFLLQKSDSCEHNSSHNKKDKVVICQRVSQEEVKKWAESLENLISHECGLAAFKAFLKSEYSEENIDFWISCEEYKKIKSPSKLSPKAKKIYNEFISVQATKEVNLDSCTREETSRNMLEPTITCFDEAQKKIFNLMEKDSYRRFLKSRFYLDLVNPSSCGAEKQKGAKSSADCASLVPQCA
MrgX1 antagonist = antagonists of human MrgX1 receptor; Q96LB2; MRGX1-HEK293 calcium flux, Fluo-4, BAM8-22 antagonism; active compounds read low; B-score at 10 µM; 1.3% of 310,000 active;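 active = calcium-response B-score plate-corrected more than 3 library SD below zero, starting fluorescence within 5 deviations, no agonist response on first addition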;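 note: peak minus trough fluorescence over baseline after final BAM8-22 challenge near maximal dose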
MrgX1 allo conf = reconfirmed allosteric activator of human MrgX1 receptor; shares compounds with MrgX1 PAM; MrgX1-HEK293, Fluo-4 calcium fluorescence, FDSS; activation (ratio percentage), % at 10 µM; 13% of 1,200 active; AID 602413;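 active = ratio at least 3 SD above the weak peptide control, stable starting fluorescence, no direct agonism earlier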;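 note: compound followed by low BAM8-22 agonist challenge near EC20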
MrgX1 ant reconf = human MrgX1 receptor antagonism, re-confirmation screen; shares compounds with MrgX1 antagonist; MrgX1-HEK293, BAM8-22 calcium flux, Fluo-4; active compounds read low; remaining BAM8-22 calcium response % of control (active compounds read low), % at 10 µM; 19% of 2,300 active;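 active = remaining agonist calcium response no higher than 100% minus 3 SD of agonist-only control wells, with starting fluorescence near control levels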;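 note: agonist BAM8-22 given at a near maximal EC90 to ECmax level; peak minus minimum fluorescence divided by baseline after agonist addition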
HEK293 Ca flux = counter-screen for MrgX1 antagonists: effect in parental HEK293 cells; 2% of 4,000 active; fluorescence ratio F(max-min)/F0 at 10 µM; Fluo-4 calcium fluorescence, FDSS; shares compounds with MrgX1 antagonist;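 active = duplicate-averaged calcium fluorescence ratio at least three times the standard deviation of buffer wells, a nonspecific response in parental cells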
HEK293 Ca counter = activity in parental HEK293 cells without MrgX1. fluorescence ratio F(max-min)/F0 at 10 µM. shares compounds with MrgX1 antagonist. 0.4% of 4,000 active. AID 624114. parental HEK293 calcium flux, Fluo-4 fluorescence ratio; active compounds read high;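 active = calcium fluorescence ratio, averaged over duplicates, at least 3 SD of the buffer-well ratio, meaning a nonspecific response in receptor-free cells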;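 note: untransfected parental HEK293 lacking MrgX1 used as counterscreen for MrgX1 allosteric activators; fluorescence change taken during the second addition on a kinetic imager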
HEK293 Ca cntr2 = counter-screen for MrgX1 activators: effect in parental HEK293 cells; 8.7% of 4,000 active; fluorescence ratio F(max-min)/F0 at 10 µM; Fluo-4 calcium fluorescence (FDSS); active compounds read high; shares compounds with MrgX1 antagonist;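 active = calcium fluorescence ratio at least three times the spread of buffer wells, meaning a non-specific response in parental cells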
Numbers without * were called inactive; i = inactive; . = no result given; ! = not confirmed by another sample.

SMILES	MrgX1 ag	RGS4 pot	MrgX1 PAM	RGS4 block	MrgX1 antagonist	MrgX1 allo conf	MrgX1 ant reconf	HEK293 Ca flux	HEK293 Ca counter	HEK293 Ca cntr2
COc1cccc(-n2c(/C=C/c3ccc(O)c(O)c3)nc3ccccc3c2=O)c1	i	i	i	i	-5.7*	.	i	i	i	i
CC(C)n1c(O)c(C=NCc2ccccc2)c(=O)[nH]c1=S	i	i	i	i	i	.	.	.	.	.
C[n+]1c(-c2ccccc2)cc(-c2ccc(Cl)cc2)cc1-c1ccccc1	i	i	i	i	i	.	.	.	.	.
COc1cc(N2C(=O)CC(=O)NC2=O)cc(OC)c1OC	i	i	i	i	-5.1*	.	82%*	i	i	i
O=C1CC(c2cccnc2)=NN1c1ccc(Cl)cc1Cl	i	i	i	i	i	.	.	.	.	.
Cc1ccc(C(O)(c2ccc(C)c(C)c2)C2CN3CCC2CC3)cc1C (stereo not drawn)	i	i	i	i	i	.	.	.	.	.
CC1(C)CN=C(NCc2ccccc2)S1	i	i	6.4*	i	i	i	.	i	i	i
CCCCCn1c(=O)c(C(=O)NCCc2ccccc2)c(O)c2ccccc21	i	i	7.6*	i	-8.2*	i	i	i	i	i
COc1cccc(C2(O)CCSCC2CN(C)C)c1 (stereo not drawn)	i	i	i	i	i	.	.	.	.	.
N#CC(C#N)=C(N)c1cccnc1	i	i	i	i	i	.	.	.	.	.
COc1ccccc1-n1c(-c2ccoc2)nc2ccccc2c1=O	i	i	i	i	-4.7*	.	i	i	i	i
C=CCN1CCc2cccc3c2[C@H]1Cc1ccc(O)c(O)c1-3	i	i	8.1*	i	i	i	.	i	i	i
CCC(=Nc1ccccc1N)c1c(O)[nH]c(=O)[nH]c1=O	i	i	i	i	i	.	.	.	.	.
Cc1cccn2c(=O)c3cc(C(=O)N4CCC5(CC4)OCCO5)n(C)c3nc12	i	i	i	i	-4.7*	.	i	i	i	i
CCOc1ccc(N2C(=O)CC(=O)NC2=O)cc1	i	i	i	i	i	.	.	.	.	.
O=C1CC(=O)N(c2cccc(F)c2)C(=O)N1	i	i	i	i	i	.	.	.	.	.
CN1CCN(Cc2ccc3ccccc3c2)CC1	i	i	i	i	i	.	.	.	.	.
FC(F)(F)c1cccc(-n2nnnc2C2(N3CCOCC3)CCCCC2)c1	i	i	i	i	-5.1*	.	i	i	i	i
CCC(=O)N1c2ccc(S(=O)(=O)CCC(=O)N3CCC4(CC3)OCCO4)cc2CC1C (stereo not drawn)	i	i	i	i	i	.	.	.	.	.
CCCCOc1nc2ccccc2c(=O)n1-c1ccccc1	i	i	9.2*	i	i	i	.	i	i	48*
Cc1ccc(-n2c(C)nc3ccccc3c2=O)cc1C	i	i	7.7*	i	i	13%*	.	i	i	i
COc1nc2ccccc2c(=O)n1-c1ccc(C)cc1	i	i	18*	i	i	i	.	i	i	i
COc1nc2ccccc2c(=O)n1-c1ccc(Cl)cc1	i	i	12*	i	i	i	.	i	i	i
C[N+]12CCC(CC1)C(C(O)(c1cccc(Cl)c1)c1cccc(Cl)c1)C2 (stereo not drawn)	i	-9.2*	i	i	i	.	.	.	.	.
CCc1ccc(NP(=O)(Oc2ccccc2F)Oc2ccccc2F)cc1	i	i	i	i	i	.	.	.	.	.
SMILES	MrgX1 ag	RGS4 pot	MrgX1 PAM	RGS4 block	MrgX1 antagonist	MrgX1 allo conf	MrgX1 ant reconf	HEK293 Ca flux	HEK293 Ca counter	HEK293 Ca cntr2
CC(=O)O[C@@H]1[C@H]2CC[C@@H]3[C@]1(C[C@@H](OC(C)=O)[C@@]1(O)C([C@@H]4O[C@@H]4C1(C)C)[C@]3(C)O)C[C@@]2(C)O (stereo partly drawn)	i	i	i	i	i	.	.	.	.	.
ClC1C(Cl)C(Cl)C(Cl)C(Cl)C1Cl (stereo not drawn)	i	.	i	.	-6.9*!	.	i	i	i	i
CC(C)CC1C(C#N)=C(N)Oc2c1c(=O)oc1ccccc21 (stereo not drawn)	i	i	i	i	-6.3*	.	i	i	i	i
CCN1C[C@]2(CO)CC[C@H](OC)[C@@]34C5C[C@H]6[C@H](OC)C5[C@](O)(C[C@H]6OC)[C@@](O)(C(OC)C23)[C@@H]14 (stereo partly drawn)	i	i	i	i	-4.6*	.	i	i	i	i
CCn1c(O)c(/C=N/NC(=O)c2ccccc2)c(=O)n(CC)c1=S	49*	i	i	i	i	.	.	.	.	.
CCCC(CCC)C(=O)OC[N+](C)(C)CCOC(=O)C(O)(c1ccccc1)C1CCCC1 (stereo not drawn)	i	i	i	i	i	.	.	.	.	.
CCc1ccc(-n2c(O)c(/C=N/N3CCCCC3c3cccnc3)c(=O)[nH]c2=O)cc1 (stereo not drawn)	i	i	i	i	-11*	.	i	i	i	i
CCN1C(=O)CC(c2cccnc2)=Nc2ccccc21	i	i	6.4*	i	i	i	.	i	i	i
COc1cc2c(cc1O)C[C@H]1c3c(cc(O)c(OC)c3-2)CCN1C	i	.	i	.	i	.	.	.	.	.
CCC(CO)(C(=O)OC1C[N+]2(C)CCC1CC2)c1ccccc1 (stereo not drawn)	i	-8.9*	i	i	i	.	.	.	.	.
C[CH2][Hg][S]c1ccccc1C(=O)O	i	.	6.5*	.	i	i	.	i	i	i
C=CCN1C(=O)NC(=O)/C(=C/c2cc3c4c(c2)CCCN4CCC3)C1=O	i	i	i	i	i	.	.	.	.	.
N#Cc1ccc(OCC(=O)N2CCN(Cc3ccc4c(c3)OCO4)CC2)cc1	i	i	i	i	i	.	.	.	.	.
CCOC(=O)C1=C(N)Oc2cc(C)oc(=O)c2C12C(=O)N1c3c(cccc32)C(C)=CC1(C)C (stereo not drawn)	i	i	9.2*	i	i	i	.	i	i	87*
